Measured values as given in ChEMBL document CHEMBL1150387, “Development and experimental validation of a docking strategy for the generation of kinase-targeted libraries” (J Med Chem, 2008).

Assays:
[1] = Inhibition of IRK at 10 uM by HTRF assay relative to control
Method in brief: (§1)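 HTRF kinase assay, one panel of kinases. Inhibitor stock 50 µM in 100% DMSO; tested at 10 µM. ATP and substrate at final levels near Km. Final buffer: 50 mM Hepes/NaOH pH 7.4, 40 µM Na3VO4, 0.005% Tween-20, 1 mM DTT, MnCl2 or MgCl2 at kinase-dependent levels. Started by adding ATP/substrate. Reaction run at room temperature, time varied by kinase. Detection mix in 50 mM Hepes pH 7.4, 0.1% BSA, 150 mM KF, incubated ≥1 h at room temperature. Activity expressed as % of uninhibited control; n=2.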

[2] = biological target: Insulin-like growth factor 1 receptor (Homo sapiens) (UniProt P08069); assay: Inhibition of IGF1R at 10 uM by HTRF assay relative to control; method in brief: as §1
Insulin-like growth factor 1 receptor (Homo sapiens), sequence (P08069 31-736 limits assumed): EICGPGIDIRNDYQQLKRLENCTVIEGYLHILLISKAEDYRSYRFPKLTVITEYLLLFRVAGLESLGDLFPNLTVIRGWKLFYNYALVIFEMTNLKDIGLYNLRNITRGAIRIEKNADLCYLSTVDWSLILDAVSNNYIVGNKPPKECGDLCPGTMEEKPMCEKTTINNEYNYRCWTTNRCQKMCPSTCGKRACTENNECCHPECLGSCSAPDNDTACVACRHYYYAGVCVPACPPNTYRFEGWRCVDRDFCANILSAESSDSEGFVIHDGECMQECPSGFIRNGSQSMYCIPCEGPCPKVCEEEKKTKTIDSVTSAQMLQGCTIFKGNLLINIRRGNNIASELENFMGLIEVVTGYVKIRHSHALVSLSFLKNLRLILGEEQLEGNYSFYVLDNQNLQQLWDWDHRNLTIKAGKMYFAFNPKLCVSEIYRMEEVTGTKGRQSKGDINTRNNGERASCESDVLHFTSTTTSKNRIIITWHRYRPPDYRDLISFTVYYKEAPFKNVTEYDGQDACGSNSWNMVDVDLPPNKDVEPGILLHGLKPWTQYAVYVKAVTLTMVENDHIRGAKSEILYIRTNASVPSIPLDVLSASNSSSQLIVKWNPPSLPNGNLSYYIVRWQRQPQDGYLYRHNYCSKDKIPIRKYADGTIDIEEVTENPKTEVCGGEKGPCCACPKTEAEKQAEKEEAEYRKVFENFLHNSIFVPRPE
Insulin-like growth factor 1 receptor (Homo sapiens), sequence (P08069 741-1367 limits assumed): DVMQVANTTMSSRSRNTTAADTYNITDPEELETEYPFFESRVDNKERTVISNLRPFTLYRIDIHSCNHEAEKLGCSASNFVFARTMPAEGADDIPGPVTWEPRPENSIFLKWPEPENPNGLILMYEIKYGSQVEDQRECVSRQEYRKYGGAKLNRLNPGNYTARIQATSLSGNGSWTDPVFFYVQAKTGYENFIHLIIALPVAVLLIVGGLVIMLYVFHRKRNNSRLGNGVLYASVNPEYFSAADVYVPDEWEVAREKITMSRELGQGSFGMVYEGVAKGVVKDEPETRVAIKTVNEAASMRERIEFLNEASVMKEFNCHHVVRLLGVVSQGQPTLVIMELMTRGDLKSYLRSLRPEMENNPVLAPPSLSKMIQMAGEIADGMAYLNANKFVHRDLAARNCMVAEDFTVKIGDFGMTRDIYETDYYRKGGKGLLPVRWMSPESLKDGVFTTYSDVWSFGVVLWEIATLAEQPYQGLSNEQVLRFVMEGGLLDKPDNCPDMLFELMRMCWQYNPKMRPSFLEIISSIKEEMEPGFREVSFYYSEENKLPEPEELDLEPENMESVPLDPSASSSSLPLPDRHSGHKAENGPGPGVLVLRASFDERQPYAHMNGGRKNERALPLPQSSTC

[3] = biological target: Receptor-type tyrosine-protein kinase FLT3 (Homo sapiens) (UniProt P36888); assay: Inhibition of FLT3 at 10 uM by HTRF assay relative to control; method in brief: as §1
[4] = biological target: Fibroblast growth factor receptor 1 (Homo sapiens) (UniProt P11362); assay: Inhibition of FGFR1 at 10 uM by HTRF assay relative to control; method in brief: as §1
[5] = biological target: Epidermal growth factor receptor (Homo sapiens) (UniProt P00533); assay: Inhibition of EGFR at 10 uM by HTRF assay relative to control; method in brief: as §1
[6] = biological target: Mitogen-activated protein kinase 8 (Homo sapiens) (UniProt P45983); assay: Inhibition of JNK1 at 10 uM by HTRF assay relative to control; method in brief: as §1
[7] = biological target: T1, Inhibitor of nuclear factor kappa-B kinase subunit beta (Homo sapiens) (UniProt O14920); assay: Inhibition of IKK-beta at 10 uM by HTRF assay relative to control; method in brief: as §1
T1 sequence (whole entry): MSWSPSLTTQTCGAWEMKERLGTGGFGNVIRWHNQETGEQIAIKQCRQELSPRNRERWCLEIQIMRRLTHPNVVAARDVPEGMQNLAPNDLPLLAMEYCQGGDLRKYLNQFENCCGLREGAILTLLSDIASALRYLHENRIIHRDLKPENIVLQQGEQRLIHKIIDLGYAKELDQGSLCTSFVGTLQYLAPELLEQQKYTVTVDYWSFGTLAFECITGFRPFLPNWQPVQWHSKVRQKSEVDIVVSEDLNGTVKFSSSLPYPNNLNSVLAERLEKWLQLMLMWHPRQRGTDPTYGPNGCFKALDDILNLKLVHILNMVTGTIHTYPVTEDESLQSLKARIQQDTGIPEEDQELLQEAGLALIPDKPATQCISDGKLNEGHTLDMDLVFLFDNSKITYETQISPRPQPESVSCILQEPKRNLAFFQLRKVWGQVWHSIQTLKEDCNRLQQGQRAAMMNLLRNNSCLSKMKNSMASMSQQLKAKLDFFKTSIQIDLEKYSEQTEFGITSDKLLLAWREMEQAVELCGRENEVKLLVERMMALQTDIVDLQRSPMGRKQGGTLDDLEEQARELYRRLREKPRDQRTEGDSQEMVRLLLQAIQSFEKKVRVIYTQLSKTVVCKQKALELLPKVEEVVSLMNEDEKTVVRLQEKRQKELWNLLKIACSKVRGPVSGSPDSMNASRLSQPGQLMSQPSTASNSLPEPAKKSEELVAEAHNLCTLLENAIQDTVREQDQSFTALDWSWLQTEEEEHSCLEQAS

[8] = biological target: Cyclin-dependent kinase 1 (Homo sapiens) (UniProt P06493); assay: Inhibition of CDK1 at 10 uM by HTRF assay relative to control; method in brief: as §1
Cyclin-dependent kinase 1 (Homo sapiens), sequence (P06493 whole entry, looked up): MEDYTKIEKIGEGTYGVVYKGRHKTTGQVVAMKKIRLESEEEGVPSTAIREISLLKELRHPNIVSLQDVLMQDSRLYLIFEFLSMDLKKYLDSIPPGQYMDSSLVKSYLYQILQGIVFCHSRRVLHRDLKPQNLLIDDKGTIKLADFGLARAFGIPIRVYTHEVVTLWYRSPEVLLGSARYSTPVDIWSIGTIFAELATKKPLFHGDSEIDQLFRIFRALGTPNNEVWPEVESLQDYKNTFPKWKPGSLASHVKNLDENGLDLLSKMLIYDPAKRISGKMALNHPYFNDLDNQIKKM

[9] = biological target: T2, Serine/threonine-protein kinase Chk1 (Homo sapiens) (UniProt O14757); assay: Inhibition of CHK1 at 10 uM by HTRF assay relative to control; method in brief: as §1
T2 sequence (whole entry): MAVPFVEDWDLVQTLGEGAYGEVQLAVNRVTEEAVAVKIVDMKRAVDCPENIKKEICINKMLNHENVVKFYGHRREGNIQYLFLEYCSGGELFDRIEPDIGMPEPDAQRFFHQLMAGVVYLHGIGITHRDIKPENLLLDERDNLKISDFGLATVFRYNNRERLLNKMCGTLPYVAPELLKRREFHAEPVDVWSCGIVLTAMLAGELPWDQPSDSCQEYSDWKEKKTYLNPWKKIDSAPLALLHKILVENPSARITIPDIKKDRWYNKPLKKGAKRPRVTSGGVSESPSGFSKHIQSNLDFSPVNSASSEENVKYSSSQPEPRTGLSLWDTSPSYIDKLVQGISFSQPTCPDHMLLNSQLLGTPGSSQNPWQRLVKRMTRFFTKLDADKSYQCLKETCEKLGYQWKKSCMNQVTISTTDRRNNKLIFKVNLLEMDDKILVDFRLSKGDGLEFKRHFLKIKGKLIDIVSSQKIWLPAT

[10] = biological target: Calcium/calmodulin-dependent protein kinase type II subunit alpha (Homo sapiens) (UniProt Q9UQM7); assay: Inhibition of CaMK2alpha at 10 uM by HTRF assay relative to control; method in brief: as §1
[11] = biological target: Ribosomal protein S6 kinase alpha-3 (Homo sapiens) (UniProt P51812); assay: Inhibition of RSK2 at 10 uM by HTRF assay relative to control; method in brief: as §1
[12] = biological target: Rho-associated protein kinase 2 (Homo sapiens) (UniProt O75116); assay: Inhibition of ROCK2 at 10 uM by HTRF assay relative to control; method in brief: as §1
Rho-associated protein kinase 2 (Homo sapiens), sequence (O75116 whole entry, looked up): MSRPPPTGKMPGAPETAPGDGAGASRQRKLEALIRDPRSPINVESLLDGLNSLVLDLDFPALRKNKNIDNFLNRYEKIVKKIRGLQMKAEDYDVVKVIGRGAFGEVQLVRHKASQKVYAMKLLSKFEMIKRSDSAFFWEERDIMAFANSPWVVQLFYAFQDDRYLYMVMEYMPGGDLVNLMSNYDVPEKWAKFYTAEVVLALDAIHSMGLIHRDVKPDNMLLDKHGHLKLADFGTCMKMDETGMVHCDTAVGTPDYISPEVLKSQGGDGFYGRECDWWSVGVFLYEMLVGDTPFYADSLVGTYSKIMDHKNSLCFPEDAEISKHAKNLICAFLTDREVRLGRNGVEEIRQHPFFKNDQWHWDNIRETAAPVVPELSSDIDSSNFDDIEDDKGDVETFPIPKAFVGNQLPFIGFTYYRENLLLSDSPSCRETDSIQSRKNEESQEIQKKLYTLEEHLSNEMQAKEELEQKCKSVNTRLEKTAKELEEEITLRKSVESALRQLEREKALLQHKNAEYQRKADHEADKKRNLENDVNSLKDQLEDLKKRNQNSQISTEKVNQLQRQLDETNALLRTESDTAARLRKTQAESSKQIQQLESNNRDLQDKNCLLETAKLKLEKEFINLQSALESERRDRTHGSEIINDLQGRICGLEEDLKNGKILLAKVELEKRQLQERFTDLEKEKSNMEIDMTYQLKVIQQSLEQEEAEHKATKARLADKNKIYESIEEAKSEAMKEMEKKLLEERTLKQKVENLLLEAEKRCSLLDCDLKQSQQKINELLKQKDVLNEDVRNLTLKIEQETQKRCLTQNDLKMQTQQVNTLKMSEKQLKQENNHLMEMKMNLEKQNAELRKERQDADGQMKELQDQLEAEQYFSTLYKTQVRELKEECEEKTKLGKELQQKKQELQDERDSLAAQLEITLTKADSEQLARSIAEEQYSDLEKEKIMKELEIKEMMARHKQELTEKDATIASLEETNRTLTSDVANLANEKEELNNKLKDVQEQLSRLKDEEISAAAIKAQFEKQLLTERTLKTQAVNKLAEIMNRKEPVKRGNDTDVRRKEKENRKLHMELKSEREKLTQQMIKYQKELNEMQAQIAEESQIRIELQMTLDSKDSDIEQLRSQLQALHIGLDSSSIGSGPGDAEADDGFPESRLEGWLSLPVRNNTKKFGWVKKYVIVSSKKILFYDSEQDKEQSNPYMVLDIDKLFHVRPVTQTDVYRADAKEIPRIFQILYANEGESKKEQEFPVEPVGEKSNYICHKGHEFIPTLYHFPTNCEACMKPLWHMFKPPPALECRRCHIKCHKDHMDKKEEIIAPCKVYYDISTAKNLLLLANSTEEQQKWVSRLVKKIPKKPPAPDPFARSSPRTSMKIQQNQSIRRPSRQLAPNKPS

[13] = biological target: Protein kinase C alpha type (Homo sapiens) (UniProt P17252); assay: Inhibition of PKCalpha at 10 uM by HTRF assay relative to control; method in brief: as §1
[14] = biological target: RAC-alpha serine/threonine-protein kinase (Homo sapiens) (UniProt P31749); assay: Inhibition of AKT1/PKBalpha at 10 uM by HTRF assay relative to control; method in brief: as §1
[15] = biological target: Proto-oncogene tyrosine-protein kinase Src (Homo sapiens) (UniProt P12931); assay: Inhibition of Src at 10 uM by HTRF assay relative to control; method in brief: as §1
[16] = biological target: Tyrosine-protein kinase Lck (Homo sapiens) (UniProt P06239); assay: Inhibition of Lck at 10 uM by HTRF assay relative to control; method in brief: as §1
Tyrosine-protein kinase Lck (Homo sapiens), sequence (P06239 2-509 limits assumed): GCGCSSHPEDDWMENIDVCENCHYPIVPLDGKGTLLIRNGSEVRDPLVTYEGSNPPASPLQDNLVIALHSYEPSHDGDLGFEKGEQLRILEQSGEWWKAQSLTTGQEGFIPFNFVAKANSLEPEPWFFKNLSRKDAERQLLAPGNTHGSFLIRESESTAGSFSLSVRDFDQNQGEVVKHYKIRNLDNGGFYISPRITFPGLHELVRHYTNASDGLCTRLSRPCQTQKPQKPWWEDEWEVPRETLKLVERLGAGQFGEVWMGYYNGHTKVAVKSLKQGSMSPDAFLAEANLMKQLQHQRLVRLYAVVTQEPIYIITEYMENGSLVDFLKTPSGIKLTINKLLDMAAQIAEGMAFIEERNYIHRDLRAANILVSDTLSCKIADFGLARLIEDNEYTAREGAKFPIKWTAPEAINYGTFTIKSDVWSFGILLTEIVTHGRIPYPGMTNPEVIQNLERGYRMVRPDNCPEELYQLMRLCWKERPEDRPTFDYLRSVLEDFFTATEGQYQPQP

[17] = biological target: Tyrosine-protein kinase Fes/Fps (Homo sapiens) (UniProt P07332); assay: Inhibition of FES at 10 uM by HTRF assay relative to control; method in brief: as §1
[18] = biological target: Protein-tyrosine kinase 6 (Homo sapiens) (UniProt Q13882); assay: Inhibition of Brk at 10 uM by HTRF assay relative to control; method in brief: as §1
[19] = biological target: Vascular endothelial growth factor receptor 2 (Homo sapiens) (UniProt P35968); assay: Inhibition of KDR at 10 uM by HTRF assay relative to control; method in brief: as §1
Vascular endothelial growth factor receptor 2 (Homo sapiens), sequence (P35968 whole entry): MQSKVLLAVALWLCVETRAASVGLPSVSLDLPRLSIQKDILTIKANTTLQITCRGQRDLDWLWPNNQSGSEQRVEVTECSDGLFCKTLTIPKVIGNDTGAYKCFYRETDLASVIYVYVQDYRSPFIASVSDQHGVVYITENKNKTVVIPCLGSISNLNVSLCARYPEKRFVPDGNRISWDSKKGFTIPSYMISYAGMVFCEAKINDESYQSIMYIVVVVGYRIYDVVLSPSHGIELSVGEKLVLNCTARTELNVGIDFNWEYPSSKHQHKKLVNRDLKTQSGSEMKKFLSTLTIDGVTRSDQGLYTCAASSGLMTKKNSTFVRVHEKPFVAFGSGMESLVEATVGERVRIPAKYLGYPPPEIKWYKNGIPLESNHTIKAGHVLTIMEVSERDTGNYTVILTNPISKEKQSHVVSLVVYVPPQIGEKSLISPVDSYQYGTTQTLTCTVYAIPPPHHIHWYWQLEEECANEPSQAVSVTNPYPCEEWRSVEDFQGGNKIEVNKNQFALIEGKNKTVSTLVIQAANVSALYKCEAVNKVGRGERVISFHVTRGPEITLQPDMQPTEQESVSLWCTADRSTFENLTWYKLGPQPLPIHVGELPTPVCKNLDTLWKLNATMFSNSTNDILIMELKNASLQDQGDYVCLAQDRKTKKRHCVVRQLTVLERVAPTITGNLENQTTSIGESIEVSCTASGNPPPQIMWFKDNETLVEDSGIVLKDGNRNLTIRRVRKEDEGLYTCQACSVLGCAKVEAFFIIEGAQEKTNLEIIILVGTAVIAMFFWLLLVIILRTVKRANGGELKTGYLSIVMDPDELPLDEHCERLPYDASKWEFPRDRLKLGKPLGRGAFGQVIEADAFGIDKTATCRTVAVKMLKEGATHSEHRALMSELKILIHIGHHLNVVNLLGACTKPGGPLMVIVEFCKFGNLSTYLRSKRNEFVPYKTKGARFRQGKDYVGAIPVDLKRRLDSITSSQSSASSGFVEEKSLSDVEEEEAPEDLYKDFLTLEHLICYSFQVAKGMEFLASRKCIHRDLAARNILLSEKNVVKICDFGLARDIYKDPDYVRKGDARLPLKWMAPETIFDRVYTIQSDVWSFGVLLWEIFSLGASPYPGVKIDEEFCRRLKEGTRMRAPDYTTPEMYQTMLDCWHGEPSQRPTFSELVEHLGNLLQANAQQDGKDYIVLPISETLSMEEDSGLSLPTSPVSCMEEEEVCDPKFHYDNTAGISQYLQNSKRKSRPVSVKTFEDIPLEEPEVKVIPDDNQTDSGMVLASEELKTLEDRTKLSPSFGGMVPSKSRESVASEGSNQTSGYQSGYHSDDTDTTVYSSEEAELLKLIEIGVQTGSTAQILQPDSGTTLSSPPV

inhibition [1] [%] | inhibition [2] [%] | inhibition [3] [%] | inhibition [4] [%] | inhibition [5] [%] | inhibition [6] [%] | inhibition [7] [%] | inhibition [8] [%] | inhibition [9] [%] | inhibition [10] [%] | inhibition [11] [%] | inhibition [12] [%] | inhibition [13] [%] | inhibition [14] [%] | inhibition [15] [%] | inhibition [16] [%] | inhibition [17] [%] | inhibition [18] [%] | inhibition [19] [%] | Structure (SMILES)
0 | 0 | 0 | 11 | 0 | 8 | 4 | 0 | 4 | 0 | 0 | 0 | 0 | 0 | 5 | 0 | 16 | 3 | 14 | CC(=O)CCCCC(=O)N1CCN(c2nccc(Oc3cccc(C)c3)n2)CC1
0 | 0 | 0 | 0 | 84 | 2 | 7 | 0 | 2 | 0 | 0 | 0 | 0 | 6 | 3 | 0 | 7 | 32 | 0 | Cc1cccc(N(C)c2cc(Nc3cccc(C(=O)N4CCCC5CCCCC54)c3)ncn2)c1 (configuration not stated)
0 | 0 | 15 | 5 | 100 | 24 | 0 | 0 | 0 | 0 | 0 | 0 | 7 | 0 | 24 | 24 | 22 | 12 | 26 | Cc1cccc(N(C)c2cc(Nc3cccc(C(=O)NCCCn4ccnc4)c3)ncn2)c1
0 | 0 | 0 | 14 | 0 | 7 | 1 | 8 | 5 | 0 | 0 | 0 | 0 | 0 | 2 | 0 | 0 | 24 | 0 | O=C(c1nc(SCc2ccc(Cl)cc2)n2ccccc12)N1CCN(c2cc(Nc3cccc(Br)c3)ncn2)CC1
87 | 95 | 99 | 86 | 16 | 97 | 52 | 5 | 7 | 34 | 17 | 29 | 0 | 0 | 99 | 100 | 97 | 97 | 89 | CN(C)CC(C)(C)CNC(=O)c1cccc(Nc2nccc(Nc3ccc4ncsc4c3)n2)c1
0 | 0 | 0 | 11 | 0 | 0 | 5 | 0 | 1 | 0 | 0 | 1 | 0 | 0 | 3 | 0 | 9 | 15 | 17 | Nc1nc(N2CCOCC2)cc(N2CCC(C(=O)NCc3cccs3)CC2)n1
0 | 0 | 13 | 0 | 100 | 19 | 0 | 7 | 3 | 0 | 3 | 0 | 0 | 0 | 26 | 9 | 22 | 0 | 19 | Cc1cccc(N(C)c2cc(Nc3cccc(C(=O)NCc4ccncc4)c3)ncn2)c1
1 | 7 | 0 | 7 | 2 | 0 | 4 | 0 | 2 | 0 | 0 | 2 | 0 | 0 | 0 | 0 | 3 | 4 | 10 | Nc1nc(Nc2ccc3ncsc3c2)cc(N2CCC[C@H]2C(=O)N[C@@H](CO)c2ccccc2)n1
0 | 0 | 0 | 0 | 0 | 0 | 0 | 0 | 0 | 0 | 0 | 0 | 4 | 0 | 1 | 0 | 11 | 9 | 1 | O=C(CN1CCN(c2ncnc3c2CN(Cc2ccccc2)CC3)CC1)Nc1cc(F)ccc1F
0 | 0 | 0 | 5 | 0 | 9 | 3 | 0 | 4 | 0 | 0 | 0 | 0 | 0 | 0 | 0 | 24 | 16 | 3 | Cc1cccc(N(C)c2cc(N3CCN(C(=O)Cc4c[nH]c5ccccc45)CC3)ncn2)c1
66 | 87 | 86 | 82 | 8 | 49 | 9 | 1 | 5 | 0 | 57 | 5 | 0 | 0 | 64 | 45 | 75 | 36 | 81 | Cc1cccc(Nc2nccc(Nc3cccc(C(=O)N(C)CCc4ccccn4)c3)n2)c1
0 | 0 | 0 | 7 | 0 | 1 | 4 | 0 | 2 | 0 | 0 | 0 | 0 | 1 | 2 | 0 | 4 | 14 | 6 | COc1cccc(Nc2cc(N3CCC[C@H]3C(=O)NCCc3ccc(O)cc3)nc(N)n2)c1
0 | 6 | 11 | 16 | 62 | 4 | 0 | 0 | 4 | 0 | 0 | 0 | 0 | 0 | 1 | 0 | 0 | 4 | 8 | COc1ccc(NC(=O)Cc2ccc(Nc3cc(N(C)c4cccc(C)c4)ncn3)cc2)cn1
